In brackets after ≈: the same amount, converted by molar mass. Activity calls are given as the source filed them. The rule behind the calls is not given here.
Experiments:
[1] = tested on: Mycolicibacterium smegmatis MC2 155; assay: Inhibition of STPK in Mycobacterium smegmatis MC2 155 expressing aminoglycoside phophotransferase-8 assessed as growth inhibition at 50 nmol/disk after 18 hrs in presence of kanamycin by paper disk method
[2] = tested on: Mycolicibacterium smegmatis; assay: Antimycobacterial activity against Mycobacterium smegmatis atR33 in liquid medium after 48 hrs by two-fold serial dilution method; assay type: functional; settings: atR33, 48 h
Method in brief: (§1)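 M. smegmatis resistant mutants were isolated on M290 agar containing 3.5-4× MIC of the test compound at 30°C and resistance was reconfirmed. MIC was then run in Lemco-Tw broth (Tween-80 0.05%). An overnight culture was diluted 1:200, and two-fold serial dilutions in DMSO were added. Plates were incubated at 37°C and 250 rpm for 48 h. MIC was read as the lowest concentration with no visible growth.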

[3] = tested on: Mycolicibacterium smegmatis; assay: Antimycobacterial activity against Mycobacterium smegmatis MC2 155 in liquid medium after 48 hrs by two-fold serial dilution method; assay type: functional; settings: MC2 155, 48 h
Method in brief: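 M. smegmatis mc2 155 grown overnight in Lemco-Tw broth, diluted 1:200 in fresh broth. […] Top wells could carry 4% DMSO. Incubated 48 h at 37 °C with shaking at 250 rpm. MIC is the lowest concentration with no visible growth.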

[4] = tested on: Mycolicibacterium smegmatis; assay: Antimycobacterial activity against Mycobacterium smegmatis atR10 assessed as decrease in drug resistance development at 300 nmol/disc after 2 to 3 days by paper disc method; assay type: functional, organism-based
Method in brief: (§2)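 Mutant M. smegmatis strains were grown in Middlebrook 7H9/OADC/Tween/glycerol to OD600 1.2. Cultures were diluted 1:9:10 (culture:water:M290) and overlaid on M290 agar. Commercial or impregnated paper discs were applied and plates incubated 2–3 days at 37 °C. Inhibition halos were measured to 1 mm, run in triplicate, mean ± SD.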

[5] = tested on: Mycolicibacterium smegmatis; assay: Antimycobacterial activity against Mycobacterium smegmatis atR2 assessed as decrease in drug resistance development at 300 nmol/disc after 2 to 3 days by paper disc method; assay type: functional, organism-based; method in brief: as §2
[6] = tested on: Mycolicibacterium smegmatis; assay: Antimycobacterial activity against Mycobacterium smegmatis atR33 assessed as decrease in drug resistance development at 300 nmol/disc after 2 to 3 days by paper disc method; assay type: functional, organism-based; method in brief: as §2
[7] = tested on: Mycobacterium tuberculosis; assay: Antimycobacterial activity against Mycobacterium tuberculosis H37Rv in liquid medium; assay type: functional
Method in brief: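 M. tuberculosis H37Rv; MIC determined in liquid medium on the automated Bactec MGIT 960 system.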

[8] = tested on: Mycolicibacterium smegmatis; assay: Antimycobacterial activity against Mycobacterium smegmatis atR11 in liquid medium after 48 hrs by two-fold serial dilution method; assay type: functional; settings: atR11, 48 h; method in brief: as §1
[9] = tested on: Mycolicibacterium smegmatis; assay: Antimycobacterial activity against Mycobacterium smegmatis atR19 assessed as decrease in drug resistance development at 300 nmol/disc after 2 to 3 days by paper disc method; assay type: functional, organism-based; method in brief: as §2
[10] = tested on: Mycolicibacterium smegmatis; assay: Antimycobacterial activity against Mycobacterium smegmatis MC2 155 in solid medium by two-fold serial dilution method; assay type: functional
Method in brief: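 M290 soybean-casein agar plates carried two-fold compound dilutions, 8–64 or 8–128 µg/ml, some with extra 20 or 25 µg/ml plates.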

[11] = tested on: Mycolicibacterium smegmatis; assay: Antimycobacterial activity against Mycobacterium smegmatis atR1 in liquid medium after 48 hrs by two-fold serial dilution method; assay type: functional; settings: atR1, 48 h; method in brief: as §1
[12] = tested on: Mycolicibacterium smegmatis; assay: Antimycobacterial activity against Mycobacterium smegmatis atR8 assessed as decrease in drug resistance development at 300 nmol/disc after 2 to 3 days by paper disc method; assay type: functional, organism-based
Method in brief: (§3)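 Drug-resistant M. smegmatis mc2 155 mutants, isolated on M290 agar with 3.5-4× MIC of compound and resistance re-confirmed, grown in Middlebrook 7H9 (OADC, 0.1% Tween-80, 0.4% glycerol) to OD600 1.2. Diluted 1:9:10 culture:water:M290 and poured as top layer on M290 agar. Impregnated paper discs applied; 37 °C for 2–3 days. Halos measured to nearest 1 mm; triplicates, mean ± SD versus control strain.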

[13] = tested on: Mycolicibacterium smegmatis; assay: Antimycobacterial activity against Mycobacterium smegmatis atR10 in liquid medium after 48 hrs by two-fold serial dilution method; assay type: functional; settings: atR10, 48 h; method in brief: as §1
[14] = tested on: Mycolicibacterium smegmatis; assay: Antimycobacterial activity against Mycobacterium smegmatis atR11 assessed as decrease in drug resistance development at 300 nmol/disc after 2 to 3 days by paper disc method; assay type: functional, organism-based; method in brief: as §2
[15] = tested on: Mycolicibacterium smegmatis; assay: Antimycobacterial activity against Mycobacterium smegmatis atR37 assessed as decrease in drug resistance development at 300 nmol/disc after 2 to 3 days by paper disc method; assay type: functional, organism-based; method in brief: as §3
[16] = tested on: Mycolicibacterium smegmatis; assay: Antimycobacterial activity against Mycobacterium smegmatis atR40 assessed as decrease in drug resistance development at 300 nmol/disc after 2 to 3 days by paper disc method; assay type: functional, organism-based; method in brief: as §3
[17] = tested on: Mycolicibacterium smegmatis; assay: Antimycobacterial activity against Mycobacterium smegmatis atR37 in liquid medium after 48 hrs by two-fold serial dilution method; assay type: functional; settings: atR37, 48 h; method in brief: as §1
[18] = tested on: Mycolicibacterium smegmatis; assay: Antimycobacterial activity against Mycobacterium smegmatis atR14 in liquid medium after 48 hrs by two-fold serial dilution method; assay type: functional; settings: atR14, 48 h; method in brief: as §1
[19] = tested on: Mycolicibacterium smegmatis; assay: Antimycobacterial activity against Mycobacterium smegmatis atR19 in liquid medium after 48 hrs by two-fold serial dilution method; assay type: functional; settings: atR19, 48 h; method in brief: as §1
[20] = tested on: Mycolicibacterium smegmatis; assay: Antimycobacterial activity against Mycobacterium smegmatis atR8 in liquid medium after 48 hrs by two-fold serial dilution method; assay type: functional; settings: atR8, 48 h; method in brief: as §1
[21] = tested on: Mycolicibacterium smegmatis; assay: Antimycobacterial activity against Mycobacterium smegmatis atR17 in liquid medium after 48 hrs by two-fold serial dilution method; assay type: functional; settings: atR17, 48 h; method in brief: as §1
[22] = tested on: Mycolicibacterium smegmatis; assay: Antimycobacterial activity against Mycobacterium smegmatis atR17 assessed as decrease in drug resistance development at 300 nmol/disc after 2 to 3 days by paper disc method; assay type: functional, organism-based; method in brief: as §2
[23] = tested on: Mycolicibacterium smegmatis; assay: Antimycobacterial activity against Mycobacterium smegmatis atR1 assessed as decrease in drug resistance development at 300 nmol/disc after 2 to 3 days by paper disc method; assay type: functional, organism-based; method in brief: as §2
[24] = tested on: Mycolicibacterium smegmatis; assay: Antimycobacterial activity against Mycobacterium smegmatis atR14 assessed as decrease in drug resistance development at 300 nmol/disc after 2 to 3 days by paper disc method; assay type: functional, organism-based; method in brief: as §2
[25] = tested on: Mycolicibacterium smegmatis; assay: Antimycobacterial activity against Mycobacterium smegmatis atR40 in liquid medium after 48 hrs by two-fold serial dilution method; assay type: functional; settings: atR40, 48 h; method in brief: as §1
[26] = tested on: Mycolicibacterium smegmatis; assay: Antimycobacterial activity against Mycobacterium smegmatis atR2 in liquid medium after 48 hrs by two-fold serial dilution method; assay type: functional; settings: atR2, 48 h; method in brief: as §1
[27] = tested on: Mycolicibacterium smegmatis; assay: Antimycobacterial activity against Mycobacterium smegmatis atR9 in liquid medium after 48 hrs by two-fold serial dilution method; assay type: functional; settings: atR9, 48 h; method in brief: as §1
[28] = tested on: Mycolicibacterium smegmatis MC2 155; assay: Inhibition of STPK in Mycobacterium smegmatis MC2 155 expressing aminoglycoside phophotransferase-8 assessed as growth inhibition at 100 nmol/disk after 18 hrs in presence of kanamycin by paper disk method
[29] = tested on: Mycolicibacterium smegmatis MC2 155; assay: Inhibition of STPK in Mycobacterium smegmatis MC2 155 expressing aminoglycoside phophotransferase-8 assessed as growth inhibition at 5 nmol/disk after 18 hrs in presence of kanamycin by paper disk method
[30] = tested on: Mycolicibacterium smegmatis; assay: Antimycobacterial activity against Mycobacterium smegmatis atR8 assessed as decrease in drug resistance development at 200 nmol/disc after 2 to 3 days by paper disc method; assay type: functional, organism-based; method in brief: as §3
[31] = tested on: Mycolicibacterium smegmatis; assay: Antimycobacterial activity against Mycobacterium smegmatis atR9 assessed as decrease in drug resistance development at 200 nmol/disc after 2 to 3 days by paper disc method; assay type: functional, organism-based; method in brief: as §3
[32] = tested on: Mycolicibacterium smegmatis; assay: Antimycobacterial activity against Mycobacterium smegmatis atR17 assessed as decrease in drug resistance development at 200 nmol/disc after 2 to 3 days by paper disc method; assay type: functional, organism-based; method in brief: as §2
[33] = tested on: Mycolicibacterium smegmatis; assay: Antimycobacterial activity against Mycobacterium smegmatis atR10 assessed as decrease in drug resistance development at 200 nmol/disc after 2 to 3 days by paper disc method; assay type: functional, organism-based; method in brief: as §2
[34] = tested on: Mycolicibacterium smegmatis; assay: Antimycobacterial activity against Mycobacterium smegmatis atR17 assessed as decrease in drug resistance at 10 nmol/disc after 2 to 3 days by paper disc method; assay type: functional, organism-based; method in brief: as §2
[35] = tested on: Mycolicibacterium smegmatis; assay: Antimycobacterial activity against Mycobacterium smegmatis atR10 assessed as decrease in drug resistance development at 10 nmol/disc after 2 to 3 days by paper disc method; assay type: functional, organism-based; method in brief: as §2

Compound	inhibition zone (IZ) [1]	MIC [2]	MIC [3]	MIC [7]	MIC [8]	MIC [10]	MIC [11]	MIC [13]	MIC [17]	MIC [18]	MIC [19]	MIC [20]	MIC [21]	MIC [25]	MIC [26]	MIC [27]	also measured
CCCCCCCNc1nnc2ncc(Sc3ccccc3)n2n1	12 mm	–	–	–	–	–	–	–	–	–	–	–	–	–	–	–	–
Cc1cc(C)n(-c2nnc3ncc(SC(C)C)n3n2)n1	13.3 mm	512 µg/mL (≈ 1770 µM)	221 µM (≈ 64 µg/mL)	3.5 µM (≈ 1.01 µg/mL)	512 µg/mL (≈ 1770 µM)	221 µM (≈ 64 µg/mL)	512 µg/mL (≈ 1770 µM)	512 µg/mL (≈ 1770 µM)	512 µg/mL (≈ 1770 µM)	256 µg/mL (≈ 885 µM)	256 µg/mL (≈ 885 µM)	512 µg/mL (≈ 1770 µM)	256 µg/mL (≈ 885 µM)	512 µg/mL (≈ 1770 µM)	1020 µg/mL (≈ 3540 µM)	256 µg/mL (≈ 885 µM)	Activity [4]: inactive; Activity [5]: inactive; Activity [6]: inactive; Activity [9]: inactive; Activity [12]: inactive; Activity [14]: inactive; Activity [15]: inactive; Activity [16]: inactive; Activity [22]: inactive; Activity [23]: inactive; Activity [24]: inactive
COc1ccc(OC)c(Sc2cnc3nnc(-n4nc(C)cc4C)nn23)c1	–	–	–	–	–	–	–	–	–	–	–	–	–	–	–	–	inhibition zone (IZ) [28]: 9.3 mm
Cc1cc(C)n(-c2nnc3ncc(SCc4ccccc4)n3n2)n1	–	> 64 µg/mL	94.8 µM (≈ 32 µg/mL)	3 µM (≈ 1.01 µg/mL)	> 64 µg/mL	59.3 µM (≈ 20 µg/mL)	> 64 µg/mL	> 64 µg/mL	> 64 µg/mL	> 64 µg/mL	> 64 µg/mL	> 64 µg/mL	> 64 µg/mL	> 64 µg/mL	> 64 µg/mL	> 64 µg/mL	Activity [4]: inactive; Activity [5]: inactive; Activity [6]: inactive; Activity [9]: inactive; Activity [12]: inactive; Activity [14]: inactive; Activity [15]: inactive; Activity [16]: inactive; Activity [22]: inactive; Activity [23]: inactive; inhibition zone (IZ) [28]: 13.7 mm; Activity [24]: inactive
CCC(CCCO)Sc1cnc2nnc(-n3nc(C)cc3C)nn12 (stereo not given)	–	–	–	–	–	–	–	–	–	–	–	–	–	–	–	–	inhibition zone (IZ) [29]: 9.3 mm
c1cn(-c2nnc3nccn3n2)cn1	12.8 mm	32 µg/mL (≈ 171 µM)	171 µM (≈ 32 µg/mL)	134 µM (≈ 25 µg/mL)	32 µg/mL (≈ 171 µM)	134 µM (≈ 25 µg/mL)	32 µg/mL (≈ 171 µM)	32 µg/mL (≈ 171 µM)	32 µg/mL (≈ 171 µM)	32 µg/mL (≈ 171 µM)	32 µg/mL (≈ 171 µM)	32 µg/mL (≈ 171 µM)	32 µg/mL (≈ 171 µM)	32 µg/mL (≈ 171 µM)	32 µg/mL (≈ 171 µM)	32 µg/mL (≈ 171 µM)	Activity [30]: inactive; Activity [31]: inactive; Activity [32]: inactive; Activity [33]: inactive
Cc1cc(C)n(-c2nnc3nc(-c4ccccc4)c(SC(C)C)n3n2)n1	–	–	–	–	–	–	–	–	–	–	–	–	–	–	–	–	inhibition zone (IZ) [29]: 11 mm
O=C1c2c(O)ccc(O)c2C(=O)c2c(NCCNCCO)ccc(NCCNCCO)c21	–	–	–	–	–	–	–	–	–	–	–	–	–	–	–	–	Activity [34]: inactive; Activity [35]: inactive
